Laboratory results taken from ChEMBL document CHEMBL1773027, “Development of new indole-derived neuroprotective agents” (2011).
The source made the active and inactive calls. No cut-off for these calls is given here.

Experiments:
[1] = system: Rattus norvegicus; test: Neuroprotective activity against ACR-intoxicated Sprague-Dawley rat assessed as increase in adrenaline level in brain at 50 mg/kg, ip administered 10 mins prior to ACR injection 3 days per week for 3 weeks by ELISA relative to control; format: functional; conditions: route intraperitoneal
Summary of the method: (§1)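 Female Sprague–Dawley rats (n = 10/group) were injected with ACR 50 mg/kg ip in water, with agent at 50 mg/kg ip in 2% Tween 80 10 min before, 3 days/week for 3 weeks. Brain was homogenized 10% w/v in 50 mM Tris–HCl pH 7.4 with 300 mM sucrose and spun 1800 × g for 10 min at 4 °C. Adrenaline and noradrenaline were measured in the supernatant, as ng/mg protein.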

[2] = system: Rattus norvegicus; test: Neuroprotective activity against ACR-intoxicated Sprague-Dawley rat assessed as increase in noradrenaline level in brain at 50 mg/kg, ip administered 10 mins prior to ACR injection 3 days per week for 3 weeks by ELISA relative to control; format: functional; conditions: route intraperitoneal; summary of the method: as §1
[3] = system: Rattus norvegicus; test: Neuroprotective activity against ACR-intoxicated Sprague-Dawley rat assessed as increase in dopamine level in brain at 50 mg/kg, ip administered 10 mins prior to ACR injection 3 days per week for 3 weeks by spectrofluorimetrically relative to control; format: functional; conditions: route intraperitoneal
Summary of the method: (§2)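 In this rat model (female Sprague–Dawley, n = 10/group), ACR 50 mg/kg ip in water was preceded by 10 min with agent at 50 mg/kg ip in 2% Tween 80, 3 days/week for 3 weeks. Brain dopamine was determined spectrofluorimetrically and expressed as ng/g tissue.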

[4] = system: Rattus norvegicus; test: Neuroprotective activity against ACR-intoxicated Sprague-Dawley rat assessed as decrease in malinoaldehyde level in brain at 50 mg/kg, ip administered 10 mins prior to ACR injection 3 days per week for 3 weeks […] relative to control; format: functional; design: scale not given: the % may be the effect or the level left; conditions: route intraperitoneal
[5] = system: Rattus norvegicus; test: Neuroprotective activity against ACR-intoxicated Sprague-Dawley rat assessed as decrease in GSH level in brain at 50 mg/kg, ip administered 10 mins prior to ACR injection 3 days per week for 3 weeks […] relative to control; format: functional; design: scale not given: the % may be the effect or the level left; conditions: route intraperitoneal
[6] = system: Rattus norvegicus; test: Neuroprotective activity against ACR-intoxicated Sprague-Dawley rat assessed as increase in Gpx level in brain at 50 mg/kg, ip administered 10 mins prior to ACR injection 3 days per week for 3 weeks […] relative to control; format: functional; conditions: route intraperitoneal
[7] = system: Rattus norvegicus; test: Neuroprotective activity against ACR-intoxicated Sprague-Dawley rat assessed as increase in SOD level in brain at 50 mg/kg, ip administered 10 mins prior to ACR injection 3 days per week for 3 weeks by spectrofluorimetrically relative to control; format: functional; conditions: route intraperitoneal
Summary of the method: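 Female Sprague–Dawley rats (160–180 g, n = 10/group) received ACR 50 mg/kg ip in water. Test agents were given at 50 mg/kg ip in 2% Tween 80, 10 min before ACR, 3 days/week for 3 weeks. Brain was homogenized 10% w/v in ice-cold 50 mM Tris–HCl pH 7.4 with 300 mM sucrose and spun 1800 × g for 10 min at 4 °C. Supernatant MDA, GSH, GPx and SOD were read spectrophotometrically by kit and expressed per mg protein (Lowry).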

[8] = system: Rattus norvegicus; test: Neuroprotective activity against ACR-intoxicated Sprague-Dawley rat assessed as decrease in LDH level in brain at 50 mg/kg, ip administered 10 mins prior to ACR injection 3 days per week for 3 weeks by spectrofluorimetrically relative to control; format: functional; design: scale not given: the % may be the effect or the level left; conditions: route intraperitoneal
Summary of the method: (§3)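 Female Sprague–Dawley rats (n = 10/group) were dosed ip with ACR 50 mg/kg (water). Pretreatment was 50 mg/kg ip in 2% Tween 80 given 10 min earlier, 3 days/week for 3 weeks. The brain 10% homogenate (50 mM Tris–HCl pH 7.4, 300 mM sucrose) was centrifuged 1800 × g for 10 min at 4 °C. Supernatant LDH and CK activities were read spectrophotometrically by kit, as U/mg protein.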

[9] = system: Rattus norvegicus; test: Neuroprotective activity against ACR-intoxicated Sprague-Dawley rat assessed as increase in CK level in brain at 50 mg/kg, ip administered 10 mins prior to ACR injection 3 days per week for 3 weeks by spectrofluorimetrically relative to control; format: functional; conditions: route intraperitoneal; summary of the method: as §3
[10] = system: Brain; test: Neuroprotective activity against ACR-intoxicated Sprague-Dawley rat brain assessed as appearance of normal neuron at 50 mg/kg, ip administered 10 mins prior to ACR injection 3 days per week for 3 weeks by hematoxylin and eosin staining method relative to ACR group; format: functional, organism-based; design: dose 50 mg/kg
Summary of the method: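 After 3 weeks of ACR (50 mg/kg ip, water) plus pretreatment (50 mg/kg ip in 2% Tween 80, 10 min before, 3 days/week), rat brains were fixed in buffered formalin for 1 week. They were then washed in tap water for 24 h, dehydrated through graded alcohol, cleared in xylene and paraffin-embedded. Sections were examined microscopically for neuronal morphology.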

[11] = system: Rattus norvegicus; test: Neuroprotective activity against ACR-intoxicated Sprague-Dawley rat assessed as increase in GSH level in brain at 50 mg/kg, ip administered 10 mins prior to ACR injection 3 days per week for 3 weeks […] relative to control; format: functional; conditions: route intraperitoneal
[12] = system: Rattus norvegicus; test: Neuroprotective activity against ACR-intoxicated Sprague-Dawley rat assessed as decrease in dopamine level in brain at 50 mg/kg, ip administered 10 mins prior to ACR injection 3 days per week for 3 weeks by spectrofluorimetrically relative to control; format: functional; design: scale not given: the % may be the effect or the level left; conditions: route intraperitoneal; summary of the method: as §2

SMILES | Activity [1] | Activity [2] | Activity [3] | Activity [4] | Activity [5] | Activity [6] | Activity [7] | Activity [8] | Activity [9] | Activity [10] | Activity [11] | Activity [12]
CCOC(=O)c1c(N)cnc(Cc2c[nH]c3ccccc23)c1Nc1ccccc1 | 14% | 2% | 9% | 10% | 18% | 23% | 6% | 20% | 14% | Active | – | –
N[C@@H](Cc1c[nH]c2ccccc12)C(=O)O [TRYPTOPHAN] | 17% | 16% | 21% | 25% | – | 38% | 18% | 35% | 27% | – | 9% | –
O=C(Cc1nnn[nH]1)NC(Cc1c[nH]c2ccccc12)C(=O)O (centres undefined) | 67% | 21% | 29% | 26% | – | 50% | 94% | 35% | 64% | Active | 36% | –
C=NC(Cc1c[nH]c2ccccc12)C(=O)C1C(N)=NNC1N (centres undefined) | 15% | 6% | 15% | 22% | – | 25% | 12% | 20% | 22% | Active | 9% | –
C=NC(Cc1c[nH]c2ccccc12)C(=O)C1C(N)=NC(=N)N=C1N (centres undefined) | 10% | 1% | – | 5% | 18% | 1% | 3% | 10% | 7% | Active | – | 2%
